Reference: ChEMBL document CHEMBL2434966, “Novel N-4-piperazinyl-ciprofloxacin-chalcone hybrids: synthesis, physicochemical properties, anticancer and topoisomerase I and II inhibitory activity” (Eur J Med Chem, 2013)
≈ marks a conversion by molar mass, not a printed value.

Legend:
LOX IMVI = experiment: Growth inhibition of human LOXIMVI cells assessed as cell growth at 10^-5 M after 48 hrs by sulforhodamine B assay; format: functional; details: read-out: Activity
Method in brief: (§1)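 NCI 60-cell-line primary screen. Single concentration of 10^-5 M, 48 h incubation. End point by sulforhodamine B protein staining read spectrophotometrically. Reported as percent growth of treated cells relative to untreated control cells.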

MCF7 [1] = experiment: Growth inhibition of human MCF7 cells assessed as cell growth at 10^-5 M after 48 hrs by sulforhodamine B assay; format: functional; details: MCF7, 48 h, read-out: Activity; method in brief: as §1
NCI-H226 = experiment: Growth inhibition of human NCI-H226 cells after 48 hrs by sulforhodamine B assay; format: functional; details: NCI-H226, 48 h; for CC50: read-out: LC50 (the source's name)
Method in brief: (§2)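 NCI five-dose screen on the full 60-cell-line panel. Cells were given 10-fold dilutions from 10^-4 to 10^-8 M with continuous 48 h exposure, and growth was read by SRB staining. Percent growth was taken from time-zero, control and treated absorbances. GI50, TGI and LC50 were then derived, the GI50 being the concentration that gives a 50% lower net protein increase than control.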

SK-MEL-5 = experiment: Growth inhibition of human SK-MEL-5 cells after 48 hrs by sulforhodamine B assay; format: functional; details: SK-MEL-5, 48 h; for CC50: read-out: LC50 (the source's name); method in brief: as §2
786-0 [2] = experiment: Growth inhibition of human 786-0 cells after 48 hrs by sulforhodamine B assay; format: functional; details: 786-0, 48 h
Method in brief: (§3)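 NCI 60-panel five-dose test at 10-fold dilutions, 10^-4 to 10^-8 M, with 48 h continuous exposure and SRB protein read-out. Percent growth derived from time-zero, untreated-control and treated absorbances. GI50 is the concentration where [(Ti-Tz)/(C-Tz)]×100 = 50. TGI is taken at Ti = Tz. LC50 is taken at [(Ti-Tz)/Tz]×100 = -50.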

NCI-H322M = experiment: Growth inhibition of human NCI-H322M cells after 48 hrs by sulforhodamine B assay; format: functional; details: for CC50: read-out: LC50 (the source's name); method in brief: as §2
K562 = experiment: Growth inhibition of human K562 cells after 48 hrs by sulforhodamine B assay; format: functional; details: K562, 48 h; method in brief: as §3
SNB-19 = experiment: Growth inhibition of human SNB19 cells assessed as cell growth at 10^-5 M after 48 hrs by sulforhodamine B assay; format: functional; details: SNB-19, 48 h, read-out: Activity
Method in brief: (§4)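 NCI primary one-dose screen: single concentration of 10^-5 M added to culture, 48 h incubation, SRB protein-dye endpoint. Percent growth of treated cells measured spectrophotometrically against untreated controls.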

MOLT-4 = experiment: Growth inhibition of human MOLT4 cells after 48 hrs by sulforhodamine B assay; format: functional; details: MOLT-4, 48 h; for CC50: read-out: LC50 (the source's name); method in brief: as §2
NCI-H23 = experiment: Growth inhibition of human NCI-H23 cells after 48 hrs by sulforhodamine B assay; format: functional; details: NCI-H23, 48 h; for CC50: read-out: LC50 (the source's name); method in brief: as §2
T47D [3] = experiment: Growth inhibition of human T47D cells assessed as cell growth at 10^-5 M after 48 hrs by sulforhodamine B assay; format: functional; details: read-out: Activity; method in brief: as §4
SK-MEL-2 = experiment: Growth inhibition of human SK-MEL-2 cells after 48 hrs by sulforhodamine B assay; format: functional; details: SK-MEL-2, 48 h; for CC50: read-out: LC50 (the source's name); method in brief: as §2
M14 = experiment: Growth inhibition of human M14 cells after 48 hrs by sulforhodamine B assay; format: functional; details: M14, 48 h; method in brief: as §3
COLO 205 = experiment: Growth inhibition of human COLO205 cells after 48 hrs by sulforhodamine B assay; format: functional; details: COLO 205, 48 h; method in brief: as §3
U-251 = experiment: Growth inhibition of human U251 cells assessed as cell growth at 10^-5 M after 48 hrs by sulforhodamine B assay; format: functional; details: U-251, 48 h, read-out: Activity; method in brief: as §4
[4] = Aqueous solubility of the compound at pH 7.8 by UV spectroscopic analysis; format: physicochemical; details: aqueous solution
Method in brief: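 Excess solid (10 mg) shaken in buffer at pH 6.9 or 7.8, 37 °C. The filtrate was diluted into the linear calibration range and dissolved drug measured by UV absorbance at λmax 272 nm. Values are the average of at least three agreeing independent measurements.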

OVCAR-3 = experiment: Growth inhibition of human OVCAR3 cells assessed as cell growth at 10^-5 M after 48 hrs by sulforhodamine B assay; format: functional; details: OVCAR-3, 48 h, read-out: Activity
Method in brief: (§5)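 NCI 60-cell-line primary one-dose screen. Cells were exposed to a single 10^-5 M concentration for 48 h. The end point was sulforhodamine B protein staining, read spectrophotometrically. Results are reported as percent growth of treated cells relative to untreated control cells.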

SF-295 = experiment: Growth inhibition of human SF295 cells after 48 hrs by sulforhodamine B assay; format: functional; details: SF-295, 48 h; method in brief: as §2
T47D [5] = experiment: Growth inhibition of human T47D cells after 48 hrs by sulforhodamine B assay; format: functional
Method in brief: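 NCI 60-cell panel, five concentrations (10-fold dilutions, 0.01–100 µM), 48 h continuous exposure; SRB protein stain read spectrophotometrically. Percent growth from time-zero, untreated-control and treated absorbances. GI50 is the concentration giving 50% lower net protein increase than control. Values beyond the tested range are reported as more or less than the highest or lowest concentration.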

MCF7 [6] = experiment: Growth inhibition of human MCF7 cells after 48 hrs by sulforhodamine B assay; format: functional; details: MCF7, 48 h; method in brief: as §3
786-0 [7] = experiment: Growth inhibition of human 786-0 cells assessed as cell growth at 10^-5 M after 48 hrs by sulforhodamine B assay; format: functional; details: 786-0, 48 h, read-out: Activity; method in brief: as §1
A549 = experiment: Growth inhibition of human A549/ATCC cells after 48 hrs by sulforhodamine B assay; format: functional; details: A549, 48 h; method in brief: as §3
OVCAR-5 = experiment: Growth inhibition of human OVCAR5 cells assessed as cell growth at 10^-5 M after 48 hrs by sulforhodamine B assay; format: functional; details: OVCAR-5, 48 h, read-out: Activity; method in brief: as §5
[8] = biological target: DNA topoisomerase 2-alpha (Homo sapiens) (UniProt P11388); experiment: Inhibition of human topoisomerase 2alpha-mediated relaxation of supercoiled pBR322 DNA at 100 uM after 30 mins by agarose gel electrophoresis relative to control
DNA topoisomerase 2-alpha (Homo sapiens), sequence (P11388 whole entry): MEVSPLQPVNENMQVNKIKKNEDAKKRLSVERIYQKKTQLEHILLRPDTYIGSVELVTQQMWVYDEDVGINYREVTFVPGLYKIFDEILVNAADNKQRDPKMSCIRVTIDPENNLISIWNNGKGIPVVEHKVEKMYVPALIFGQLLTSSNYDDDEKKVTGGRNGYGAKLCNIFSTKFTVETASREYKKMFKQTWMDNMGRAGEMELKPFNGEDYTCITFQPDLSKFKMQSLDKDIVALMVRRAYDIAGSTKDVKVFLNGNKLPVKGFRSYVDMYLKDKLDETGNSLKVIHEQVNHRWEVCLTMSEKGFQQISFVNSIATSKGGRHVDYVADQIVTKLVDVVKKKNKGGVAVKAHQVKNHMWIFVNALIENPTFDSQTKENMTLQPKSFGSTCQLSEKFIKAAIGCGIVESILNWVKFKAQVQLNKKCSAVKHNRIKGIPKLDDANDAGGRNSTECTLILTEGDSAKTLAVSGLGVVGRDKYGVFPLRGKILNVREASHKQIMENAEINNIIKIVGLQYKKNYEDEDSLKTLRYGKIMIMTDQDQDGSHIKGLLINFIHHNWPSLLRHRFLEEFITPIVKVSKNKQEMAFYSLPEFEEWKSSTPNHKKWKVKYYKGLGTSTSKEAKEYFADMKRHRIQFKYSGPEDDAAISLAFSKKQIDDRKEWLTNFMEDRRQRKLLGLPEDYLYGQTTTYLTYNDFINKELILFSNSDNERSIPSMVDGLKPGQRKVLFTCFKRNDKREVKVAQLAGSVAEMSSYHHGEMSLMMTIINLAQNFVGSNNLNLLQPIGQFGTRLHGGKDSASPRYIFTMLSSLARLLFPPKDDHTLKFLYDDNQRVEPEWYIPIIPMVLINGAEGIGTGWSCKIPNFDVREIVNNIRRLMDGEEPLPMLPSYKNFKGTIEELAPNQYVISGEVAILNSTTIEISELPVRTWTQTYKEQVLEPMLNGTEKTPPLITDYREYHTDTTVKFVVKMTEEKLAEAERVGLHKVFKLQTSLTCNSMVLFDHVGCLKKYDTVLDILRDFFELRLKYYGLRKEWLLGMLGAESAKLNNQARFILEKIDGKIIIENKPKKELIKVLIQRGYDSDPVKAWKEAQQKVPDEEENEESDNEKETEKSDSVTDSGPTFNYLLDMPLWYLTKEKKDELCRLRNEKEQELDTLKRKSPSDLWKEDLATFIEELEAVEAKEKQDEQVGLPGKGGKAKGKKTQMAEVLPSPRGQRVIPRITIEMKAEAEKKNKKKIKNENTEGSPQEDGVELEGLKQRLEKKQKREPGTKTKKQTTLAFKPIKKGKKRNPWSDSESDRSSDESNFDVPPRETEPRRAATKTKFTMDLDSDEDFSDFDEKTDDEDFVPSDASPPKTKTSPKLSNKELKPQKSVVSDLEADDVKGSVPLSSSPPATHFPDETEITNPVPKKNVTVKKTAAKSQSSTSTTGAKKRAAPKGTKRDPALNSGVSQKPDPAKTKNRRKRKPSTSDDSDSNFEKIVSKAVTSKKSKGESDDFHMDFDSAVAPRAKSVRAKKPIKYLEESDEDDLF
Method in brief: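 Human topo IIα (1 unit) with 200 ng supercoiled pBR322 in Tris-HCl pH 7.9, 50 mM NaCl, 5 mM MgCl2, 1 mM EDTA, 1 mM ATP, BSA, 30 min at 30 °C. DMSO was matched in the enzyme-only control. Stopped with EDTA; 1% agarose/TAE gel, ethidium stain, supercoiled band quantified by UV imaging. Etoposide was the positive control.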

O=C(CN1CCN(c2cc3c(cc2F)c(=O)c(C(=O)O)cn3C2CC2)CC1)Nc1ccc(C(=O)/C=C/c2ccccc2)cc1
growth at 10 µM (LOX IMVI): 5.67% | growth at 10 µM (MCF7 [1]): 12.5% | GI50 (NCI-H226): 6.83 µM | TGI (NCI-H226): > 100 µM | CC50 (NCI-H226): > 100 µM | GI50 (SK-MEL-5): 2.74 µM | TGI (SK-MEL-5): 13 µM | CC50 (SK-MEL-5): > 100 µM | GI50 (786-0 [2]): 4.5 µM | LC50 (786-0 [2]): > 100 µM | TGI (786-0 [2]): > 100 µM | GI50 (NCI-H322M): 4.04 µM | TGI (NCI-H322M): 58.7 µM | CC50 (NCI-H322M): > 100 µM | GI50 (K562): 3.07 µM | LC50 (concentration giving 50% net cell kill) (K562): > 100 µM | TGI (K562): > 100 µM | growth at 10 µM (SNB-19): 40.3% | GI50 (MOLT-4): 5.13 µM | TGI (MOLT-4): > 100 µM | CC50 (MOLT-4): > 100 µM | GI50 (NCI-H23): 2.48 µM | TGI (NCI-H23): 14.3 µM | CC50 (NCI-H23): > 100 µM | growth at 10 µM (T47D [3]): 85.1% | GI50 (SK-MEL-2): 2.94 µM | TGI (SK-MEL-2): 11.3 µM | CC50 (SK-MEL-2): > 100 µM | GI50 (M14): 5.22 µM | LC50 (concentration giving 50% net cell kill) (M14): > 100 µM | TGI (M14): > 100 µM | GI50 (COLO 205): 36.3 µM | LC50 (lethal concentration, 50% net cell kill) (COLO 205): > 100 µM | TGI (COLO 205): > 100 µM | growth at 10 µM (U-251): 14.9% | solubility [4]: 2.53 µg/mL (≈ 4.25 µM) | growth at 10 µM (OVCAR-3): 54.9% | GI50 (SF-295): 2.11 µM | LC50 (concentration giving 50% net cell kill) (SF-295): > 100 µM | TGI (SF-295): 6.25 µM | GI50 (T47D [5]): 6.66 µM | LC50 (concentration killing 50% of the cells present at time zero) (T47D [5]): > 100 µM | TGI (T47D [5]): > 100 µM | GI50 (MCF7 [6]): 3.52 µM | LC50 (50% net cell kill) (MCF7 [6]): > 100 µM | TGI (MCF7 [6]): > 100 µM | growth at 10 µM (786-0 [7]): 23.2% | GI50 (A549): 2.41 µM | LC50 (concentration giving 50% net cell kill) (A549): > 100 µM | growth at 10 µM (OVCAR-5): 82.6% | inhibition [8]: 35.7%

COc1cc(/C=C/C(=O)c2ccc(NC(=O)CN3CCN(c4cc5c(cc4F)c(=O)c(C(=O)O)cn5C4CC4)CC3)cc2)cc(OC)c1OC
growth at 10 µM (LOX IMVI): -54.7% | growth at 10 µM (MCF7 [1]): 26.5% | GI50 (NCI-H226): 0.95 µM | TGI (NCI-H226): 26 µM | CC50 (NCI-H226): > 100 µM | GI50 (SK-MEL-5): 1.06 µM | TGI (SK-MEL-5): 4.06 µM | CC50 (SK-MEL-5): > 100 µM | GI50 (786-0 [2]): 0.6 µM | LC50 (786-0 [2]): 7.7 µM | TGI (786-0 [2]): 2.38 µM | GI50 (NCI-H322M): 0.29 µM | TGI (NCI-H322M): 2.3 µM | CC50 (NCI-H322M): > 100 µM | GI50 (K562): 0.27 µM | LC50 (concentration giving 50% net cell kill) (K562): > 100 µM | TGI (K562): > 100 µM | growth at 10 µM (SNB-19): 34.9% | GI50 (MOLT-4): 0.31 µM | CC50 (MOLT-4): > 100 µM | GI50 (NCI-H23): 0.56 µM | TGI (NCI-H23): 2.91 µM | CC50 (NCI-H23): 14.2 µM | growth at 10 µM (T47D [3]): 17.6% | GI50 (SK-MEL-2): 1.98 µM | TGI (SK-MEL-2): 5.38 µM | CC50 (SK-MEL-2): 43.7 µM | GI50 (M14): 0.77 µM | LC50 (concentration giving 50% net cell kill) (M14): > 100 µM | TGI (M14): 7.16 µM | GI50 (COLO 205): 1.62 µM | LC50 (lethal concentration, 50% net cell kill) (COLO 205): > 100 µM | TGI (COLO 205): 15.4 µM | growth at 10 µM (U-251): -55.8% | solubility [4]: 2.01 µg/mL (≈ 2.94 µM) | growth at 10 µM (OVCAR-3): -25.8% | GI50 (SF-295): 0.53 µM | LC50 (concentration giving 50% net cell kill) (SF-295): 53.1 µM | TGI (SF-295): 3.13 µM | GI50 (T47D [5]): 2.4 µM | LC50 (concentration killing 50% of the cells present at time zero) (T47D [5]): > 100 µM | TGI (T47D [5]): > 100 µM | GI50 (MCF7 [6]): 0.47 µM | LC50 (50% net cell kill) (MCF7 [6]): > 100 µM | TGI (MCF7 [6]): > 100 µM | growth at 10 µM (786-0 [7]): -67.8% | GI50 (A549): 0.37 µM | LC50 (concentration giving 50% net cell kill) (A549): > 100 µM | TGI (A549): 2.14 µM | growth at 10 µM (OVCAR-5): 16.9% | inhibition [8]: 5.2%
